According to ChEMBL document CHEMBL3745600, “2-Amino-thiophene derivatives present antileishmanial activity mediated by apoptosis and immunomodulation in vitro” (Eur J Med Chem, 2015):

system: not listed separately; test: Selectivity index, ratio of HC50 for human RBC to IC50 for promastigotes of Leishmania amazonensis IFLA/BR/67/PH8; settings: not given
Summary of the method: (§1)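 Promastigote values came from haemocytometer counts after 72 h at 25°C. Axenic amastigote values came from MTT readings after 24 h at 32°C, using amastigotes differentiated at pH 4.6. All 50% values were obtained by probit regression.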

`N#Cc1c(/N=C/c2ccc([N+](=O)[O-])cc2)sc2c1CCCC2` and `N#Cc1c(/N=C/c2ccccc2)sc2c1CCCC2` cannot be ordered by Selectivity Index: > 4.27 for the first, 11.1 for the second.

Going from `N#Cc1c(/N=C/c2ccc3ncccc3c2)sc2c1CCC2` to `N#Cc1c(/N=C/c2ccc3ncccc3c2)sc2c1CCCCC2`, the Selectivity Index falls from 12.7 to 4.35.

`N#Cc1c(/N=C/c2cccs2)sc2c1CCCCC2` and `N#Cc1c(/N=C/c2cccs2)sc2c1CCC2` cannot be ordered by Selectivity Index: > 4.22 for the first, > 5.73 for the second.

With `COc1ccc(Br)c(/C=N/c2sc3c(c2C#N)CCCC3)c1` the Selectivity Index was > 9.1.

system: not listed separately; test: Selectivity index, ratio of CC50 for Swiss mouse peritoneal macrophages to EC50 for axenic amastigotes of Leishmania amazonensis IFLA/BR/67/PH8; settings: not given; summary of the method: as §1

First: N#Cc1c(/N=C/c2ccc([N+](=O)[O-])cc2)sc2c1CCCC2
Second: N#Cc1c(/N=C/c2ccccc2)sc2c1CCCC2
The “Ratio CC50/EC50” value of the first is lower: 1.07 for the first, 1.13 for the second.

Compared with `N#Cc1c(/N=C/c2ccc3ncccc3c2)sc2c1CCC2`, `N#Cc1c(/N=C/c2ccc3ncccc3c2)sc2c1CCCCC2` is higher in “Ratio CC50/EC50” value: 1.9 for the first, 3.31 for the second.

Compared with `N#Cc1c(/N=C/c2cccs2)sc2c1CCCCC2`, `N#Cc1c(/N=C/c2cccs2)sc2c1CCC2` is lower in “Ratio CC50/EC50” value: 3.75 for the first, 2.56 for the second.

For `COc1ccc(Br)c(/C=N/c2sc3c(c2C#N)CCCC3)c1`, the “Ratio CC50/EC50” value was 1.26.

system: Leishmania amazonensis; test: Antileishmanial activity against promastigotes of Leishmania amazonensis IFLA/BR/67/PH8 after 72 hrs by Neubauer haemocytometer counting; settings: IFLA/BR/67/PH8, 72 h

Compared with `N#Cc1c(/N=C/c2ccc([N+](=O)[O-])cc2)sc2c1CCCC2`, `N#Cc1c(/N=C/c2ccccc2)sc2c1CCCC2` is 3-fold lower in IC50: 187 µM for the first, 61.5 µM for the second. The second is the more potent here.

First: N#Cc1c(/N=C/c2ccc3ncccc3c2)sc2c1CCC2
Second: N#Cc1c(/N=C/c2ccc3ncccc3c2)sc2c1CCCCC2
The IC50 of the first is 3.4-fold lower: 49.1 µM for the first, 165 µM for the second.

`N#Cc1c(/N=C/c2cccs2)sc2c1CCCCC2` and `N#Cc1c(/N=C/c2cccs2)sc2c1CCC2` are within 1.5-fold of each other in IC50: 189 µM for the first, 139 µM for the second.

`COc1ccc(Br)c(/C=N/c2sc3c(c2C#N)CCCC3)c1` gave an IC50 of 88 µM.

system: not listed separately; test: Toxicity in human RBC assessed as induction of hemolytic activity after 1 hr by spectrometer analysis; assay type: cell-based, Erythrocyte; settings: red blood cells (RBC)
Summary of the method: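 A 5% suspension of human erythrocytes in PBS was mixed 4:1 with serial compound dilutions and incubated 1 h at 37°C. The reaction was stopped with PBS (pH 7.2) and spun 10 min at 1000 x g, and supernatant absorbance was read at 540 nm. Haemolysis was expressed relative to a drug-free blank and to water-induced total lysis. HC50 was obtained by probit regression.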

Compared with `N#Cc1c(/N=C/c2ccc([N+](=O)[O-])cc2)sc2c1CCCC2`, `N#Cc1c(/N=C/c2ccccc2)sc2c1CCCC2` is lower in HC50 at 1 h: > 800 µM for the first, 682 µM for the second.

`N#Cc1c(/N=C/c2ccc3ncccc3c2)sc2c1CCC2` and `N#Cc1c(/N=C/c2ccc3ncccc3c2)sc2c1CCCCC2` are within 1.5-fold of each other in HC50 at 1 h: 625 µM for the first, 716 µM for the second.

`N#Cc1c(/N=C/c2cccs2)sc2c1CCCCC2` and `N#Cc1c(/N=C/c2cccs2)sc2c1CCC2` cannot be ordered by HC50 at 1 h: > 800 µM for the first, > 800 µM for the second.

With `COc1ccc(Br)c(/C=N/c2sc3c(c2C#N)CCCC3)c1` the HC50 at 1 h was > 800 µM.

system: not listed separately; test: Selectivity index, ratio of HC50 for human RBC to IC50 for axenic amastigotes of Leishmania amazonensis IFLA/BR/67/PH8; settings: not given; summary of the method: as §1

`N#Cc1c(/N=C/c2ccc([N+](=O)[O-])cc2)sc2c1CCCC2` and `N#Cc1c(/N=C/c2ccccc2)sc2c1CCCC2` cannot be ordered by Selectivity Index: > 3.76 for the first, 5.4 for the second.

First: N#Cc1c(/N=C/c2ccc3ncccc3c2)sc2c1CCC2
Second: N#Cc1c(/N=C/c2ccc3ncccc3c2)sc2c1CCCCC2
The Selectivity Index of the first is higher: 6 for the first, 5.41 for the second.

`N#Cc1c(/N=C/c2cccs2)sc2c1CCCCC2` and `N#Cc1c(/N=C/c2cccs2)sc2c1CCC2` cannot be ordered by Selectivity Index: > 4.16 for the first, > 3.79 for the second.

With `COc1ccc(Br)c(/C=N/c2sc3c(c2C#N)CCCC3)c1` the Selectivity Index was > 4.78.

system: Leishmania amazonensis; test: Antileishmanial activity against axenic amastigotes of Leishmania amazonensis IFLA/BR/67/PH8 after 24 hrs by MTT assay; settings: IFLA/BR/67/PH8, 24 h

Going from `N#Cc1c(/N=C/c2ccc([N+](=O)[O-])cc2)sc2c1CCCC2` to `N#Cc1c(/N=C/c2ccccc2)sc2c1CCCC2`, the EC50 falls from 213 µM to 124 µM (1.7-fold).

`N#Cc1c(/N=C/c2ccc3ncccc3c2)sc2c1CCC2` and `N#Cc1c(/N=C/c2ccc3ncccc3c2)sc2c1CCCCC2` are within 1.5-fold of each other in EC50: 103 µM for the first, 132 µM for the second.

`N#Cc1c(/N=C/c2cccs2)sc2c1CCCCC2` and `N#Cc1c(/N=C/c2cccs2)sc2c1CCC2` are within 1.5-fold of each other in EC50: 192 µM for the first, 211 µM for the second.

`COc1ccc(Br)c(/C=N/c2sc3c(c2C#N)CCCC3)c1` showed an EC50 of 167 µM.

system: not listed separately; test: Cytotoxicity against Swiss mouse peritoneal macrophages after 24 hrs by MTT assay; assay type: cell-based, Peritoneal macrophage cell; settings: not given
Summary of the method: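 Macrophages were collected from Swiss mice 5 days after thioglycollate (3%) elicitation. About 1 x 10^6 cells per well were incubated in RPMI 1640 with 10% heat-inactivated FBS and compound for 24 h at 37°C, 5% CO₂. MTT was added for 4 h, followed by 10% SDS, and absorbance was read at 540 nm. CC50 was obtained by probit regression.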

Compared with `N#Cc1c(/N=C/c2ccc([N+](=O)[O-])cc2)sc2c1CCCC2`, `N#Cc1c(/N=C/c2ccccc2)sc2c1CCCC2` is 1.6-fold lower in CC50 at 24 h: 229 µM for the first, 141 µM for the second.

Compared with `N#Cc1c(/N=C/c2ccc3ncccc3c2)sc2c1CCC2`, `N#Cc1c(/N=C/c2ccc3ncccc3c2)sc2c1CCCCC2` is 2.2-fold higher in CC50 at 24 h: 196 µM for the first, 438 µM for the second.

`N#Cc1c(/N=C/c2cccs2)sc2c1CCCCC2` and `N#Cc1c(/N=C/c2cccs2)sc2c1CCC2` are within 1.5-fold of each other in CC50 at 24 h: 722 µM for the first, 540 µM for the second.

`COc1ccc(Br)c(/C=N/c2sc3c(c2C#N)CCCC3)c1` showed a CC50 at 24 h of 211 µM.

system: not listed separately; test: Selectivity index, ratio of CC50 for Swiss mouse peritoneal macrophages to IC50 for promastigotes of Leishmania amazonensis IFLA/BR/67/PH8; assay type: functional; settings: not given; summary of the method: as §1

First: N#Cc1c(/N=C/c2ccc([N+](=O)[O-])cc2)sc2c1CCCC2
Second: N#Cc1c(/N=C/c2ccccc2)sc2c1CCCC2
The “Ratio CC50/IC50” value of the first is lower: 1.22 for the first, 2.29 for the second.

First: N#Cc1c(/N=C/c2ccc3ncccc3c2)sc2c1CCC2
Second: N#Cc1c(/N=C/c2ccc3ncccc3c2)sc2c1CCCCC2
The “Ratio CC50/IC50” value of the first is higher: 3.99 for the first, 2.66 for the second.

First: N#Cc1c(/N=C/c2cccs2)sc2c1CCCCC2
Second: N#Cc1c(/N=C/c2cccs2)sc2c1CCC2
The “Ratio CC50/IC50” value of the first is lower: 3.81 for the first, 3.87 for the second.

For `COc1ccc(Br)c(/C=N/c2sc3c(c2C#N)CCCC3)c1`, the “Ratio CC50/IC50” value was 2.4.
